Bioassay records: PubChem BioAssay, several laboratories
Only some compounds are listed: those with a hit (about 2.1% of all), similar ones and a draw of the others.
FAS TE block: FAS thioesterase (human) inhibition. P49327. recombinant FAS-TE, OMFH fluorogenic substrate, fluorescence endpoint. inhibition, % at 15 µM. 360,000 tested, 0.67% active;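 active means compounds whose normalised, plate-corrected inhibition of enzyme fluorescence in the single-dose primary screen is 50% or more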;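 further: 0% = DMSO with enzyme and 100% = substrate without enzyme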
Target sequence (P49327 whole entry, looked up): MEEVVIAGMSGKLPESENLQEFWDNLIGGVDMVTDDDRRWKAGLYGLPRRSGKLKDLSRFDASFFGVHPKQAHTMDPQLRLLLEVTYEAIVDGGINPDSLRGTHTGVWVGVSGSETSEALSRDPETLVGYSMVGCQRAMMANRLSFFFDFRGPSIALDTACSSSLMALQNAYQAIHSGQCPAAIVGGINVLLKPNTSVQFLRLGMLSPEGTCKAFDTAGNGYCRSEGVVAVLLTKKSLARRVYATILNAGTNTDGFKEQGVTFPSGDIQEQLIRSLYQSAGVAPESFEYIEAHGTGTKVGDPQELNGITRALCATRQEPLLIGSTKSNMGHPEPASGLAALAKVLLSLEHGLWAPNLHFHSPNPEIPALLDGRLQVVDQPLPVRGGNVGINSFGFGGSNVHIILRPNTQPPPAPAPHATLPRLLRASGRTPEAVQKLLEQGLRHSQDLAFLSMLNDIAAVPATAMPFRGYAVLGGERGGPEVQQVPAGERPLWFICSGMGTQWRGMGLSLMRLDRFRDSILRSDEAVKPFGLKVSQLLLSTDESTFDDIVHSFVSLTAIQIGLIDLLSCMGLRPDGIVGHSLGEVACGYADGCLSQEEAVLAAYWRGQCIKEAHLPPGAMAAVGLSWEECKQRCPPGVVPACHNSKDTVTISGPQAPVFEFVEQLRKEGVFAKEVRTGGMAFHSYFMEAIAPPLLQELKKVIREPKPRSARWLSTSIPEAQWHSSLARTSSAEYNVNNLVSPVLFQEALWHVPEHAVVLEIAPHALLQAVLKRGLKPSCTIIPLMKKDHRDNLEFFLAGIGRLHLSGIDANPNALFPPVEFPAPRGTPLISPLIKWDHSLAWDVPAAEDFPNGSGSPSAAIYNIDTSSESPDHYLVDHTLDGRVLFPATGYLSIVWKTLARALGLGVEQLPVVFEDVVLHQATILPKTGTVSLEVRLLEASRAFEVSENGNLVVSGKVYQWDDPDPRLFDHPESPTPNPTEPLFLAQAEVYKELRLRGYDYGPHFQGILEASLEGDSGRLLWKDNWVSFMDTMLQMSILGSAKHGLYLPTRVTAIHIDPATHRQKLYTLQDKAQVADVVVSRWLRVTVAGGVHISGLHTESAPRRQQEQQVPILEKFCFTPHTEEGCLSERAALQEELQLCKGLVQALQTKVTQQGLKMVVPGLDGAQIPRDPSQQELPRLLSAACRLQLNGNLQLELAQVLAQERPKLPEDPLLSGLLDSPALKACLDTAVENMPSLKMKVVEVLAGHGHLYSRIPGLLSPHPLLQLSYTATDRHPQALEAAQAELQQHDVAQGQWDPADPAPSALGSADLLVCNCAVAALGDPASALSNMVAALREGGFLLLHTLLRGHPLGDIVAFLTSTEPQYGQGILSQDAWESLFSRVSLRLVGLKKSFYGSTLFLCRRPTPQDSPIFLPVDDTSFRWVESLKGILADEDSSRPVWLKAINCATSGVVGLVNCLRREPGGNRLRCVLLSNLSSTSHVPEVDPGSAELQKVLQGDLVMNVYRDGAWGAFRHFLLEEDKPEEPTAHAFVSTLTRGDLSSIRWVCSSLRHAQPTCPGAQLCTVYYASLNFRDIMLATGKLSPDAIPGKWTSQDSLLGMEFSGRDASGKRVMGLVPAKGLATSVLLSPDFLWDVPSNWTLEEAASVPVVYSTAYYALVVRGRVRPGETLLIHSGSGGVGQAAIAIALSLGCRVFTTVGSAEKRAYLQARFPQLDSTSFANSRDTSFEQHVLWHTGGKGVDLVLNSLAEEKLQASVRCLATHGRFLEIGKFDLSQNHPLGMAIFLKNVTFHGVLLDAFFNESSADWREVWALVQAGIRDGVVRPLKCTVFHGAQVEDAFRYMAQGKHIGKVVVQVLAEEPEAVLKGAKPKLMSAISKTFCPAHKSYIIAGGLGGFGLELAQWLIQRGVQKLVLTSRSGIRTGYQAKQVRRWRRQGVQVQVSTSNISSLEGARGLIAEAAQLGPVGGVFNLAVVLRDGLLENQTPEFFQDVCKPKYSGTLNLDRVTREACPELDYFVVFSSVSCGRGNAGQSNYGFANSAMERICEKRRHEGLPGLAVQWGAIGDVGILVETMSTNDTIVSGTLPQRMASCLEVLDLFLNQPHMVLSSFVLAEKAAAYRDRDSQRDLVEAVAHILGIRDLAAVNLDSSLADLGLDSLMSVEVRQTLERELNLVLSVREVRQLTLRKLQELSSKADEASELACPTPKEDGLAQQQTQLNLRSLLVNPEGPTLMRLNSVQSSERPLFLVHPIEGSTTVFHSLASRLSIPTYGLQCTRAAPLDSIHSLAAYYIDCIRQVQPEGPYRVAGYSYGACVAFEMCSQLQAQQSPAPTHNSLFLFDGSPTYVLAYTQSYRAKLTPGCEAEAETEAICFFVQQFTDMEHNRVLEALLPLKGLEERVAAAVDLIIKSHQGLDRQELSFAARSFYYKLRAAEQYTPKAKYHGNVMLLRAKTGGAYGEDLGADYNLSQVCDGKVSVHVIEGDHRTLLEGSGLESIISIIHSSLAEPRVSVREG
Runt-CBFb FRET: blocks binding of human RUNX1 Runt domain to CBFb; 220,000 tested, 0.46% active; inhibition, % at 20 µM; AID 1496; Cerulean-Runt/Venus-CBFb FRET ratio 530/480, 1 h; Q01196+Q13951;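 active means inhibition over about 50% at 20 µM in the single-dose screen, limit read from the data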;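 further: 0% = DMSO wells and 100% = excess unlabeled CBFb competitor control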
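Assay system: Cerulean-Runt domain / Medium: Tris 50 mM pH 7.5, KCl, K2SO4, 0.01% BSA / Timing: protein complex preformed 1 h, compound exposure 1 h, room temperature, dark / Measured by: FRET, excitation 422 nm, emission at 530 and 480 nm / Evaluation: loss of energy transfer signal / Control set: 5 µM unlabeled CBFb as full-inhibition high control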
m-calpain inh: blocks pig calpain II enzyme activity; 220,000 tested, 0.37% active; inhibition, % at 16 µM; purified calpain II, fluorogenic peptide substrate, 30 min;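 active means inhibition above about 50%, limit read from the data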
RanGTP-Impb inh: inhibitors of RanGTP-importin-beta interaction, primary screen, biochemical, FRET, CFP-Ran, YFP-importin-beta, homogeneous; cell-free CFP-Ran/YFP-importin-beta FRET ratio; inhibition, % (concentration not given with the values); 300,000 tested, 1.1% active; AID 2216;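 active means more than half of the replicate wells show a fall in the fluorescence ratio signal beyond about 16%, limit read from the data, passing the limit was not always enough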;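 further: 0% = DMSO wells and 100% = Ran loaded with GDP instead of GTP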
Runt-SMMHC FRET: blocks binding of human RUNX1 Runt domain to CBFb-SMMHC. Q01196+Q13951. Cerulean-Runt/Venus-CBFb-SMMHC FRET ratio 530/480, 1 h. inhibition, % at 20 µM. 220,000 tested, 0.74% active. AID 1434;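 active means mean inhibition across duplicate retests at 20 µM reaching about 50%, limit read from the data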;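 further: 0% = DMSO wells and 100% = wells with excess untagged CBFb-SMMHC; inhibitors lower the FRET ratio by blocking Runt binding to CBFb-SMMHC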
FAS-TE conf: confirmation of human fatty acid synthase thioesterase inhibitors; shares compounds with FAS TE block; recombinant FAS-TE, OMFH fluorogenic substrate, fluorescence; inhibition, % at 15 µM; 2,300 tested, 45% active;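 active means compounds inhibiting the enzyme by at least 50% at 15 µM in any one of the replicates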;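 further: 0% = enzyme with DMSO only and 100% = wells lacking enzyme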
Active calls of the source: *; u = inconclusive; x = no result given.

SMILES	FAS TE block	Runt-CBFb FRET	m-calpain inh	RanGTP-Impb inh	Runt-SMMHC FRET	FAS-TE conf
O=C(NCc1ccccc1)/C(=C/c1cccc([N+](=O)[O-])c1)NC(=O)c1ccco1	69.4*	x	x	8.1	x	78.9*
Cc1cc(C)c(C#N)c(N2CCN(CCOc3ccc(Cl)cc3)CC2)n1	50.1*	-0.2	4.2	0.0	-8.2	33.4
Cc1nc(SCC(=O)N2CCC(Cc3ccccc3)CC2)[nH]c(=O)c1C	-0.1	x	x	u	x	x
Cc1ccccc1S(=O)(=O)N1C[C@H]2[C@H]3C(=O)N(C4CCCCC4)C(=O)[C@H]3CC(=O)[C@H]2[C@@H]1c1ccc(Cl)cc1	73.1*	x	x	x	x	22.6
Cc1ccnc(NC(=O)c2ccc(S(=O)(=O)N3CCCCCC3)cc2)c1	7.3	x	x	x	x	x
CCOc1cc(NS(=O)(=O)c2ccc(Cl)cc2)c(OCC)cc1NC(=O)CC(C)C	22.1	0.4	20.9	u	8.8	x
Oc1c(Br)cc(CNC2CCCCC2)cc1Br	0.5	x	x	x	x	x
CCOC(=O)c1c(NC(NC(C)=O)C(Cl)(Cl)Cl)sc2c1CCCC2 (stereo unspecified)	21.6	2.8	2.9	4.8	-0.6	x
CSc1ccc(COC(=O)c2cc([N+](=O)[O-])ccc2N2CCOCC2)cc1	65.8*	x	x	1.2	x	57.5*
COc1cccc(-n2c(CN3CCN(c4ccccc4)CC3)nc3ccc([N+](=O)[O-])cc3c2=O)c1	71.5*	10.1	-21.8	1.4	-6.4	31.1*
COc1ccc([C@@H]2[C@@H]3C(=O)N(C(C)(C)C)C(=O)[C@@H]3[C@]3(Cc4ccc(Cl)cc4)C(=O)N(c4ccc(OC)cc4)C(=O)N23)cc1	92.4*	x	x	-1.8	x	28.5
O=C(COC(=O)c1cc([N+](=O)[O-])ccc1NCCO)Nc1cccc(S(=O)(=O)N2CCCC2)c1	70.4*	x	x	-1.2	x	69.3*
Cc1ccc2nc3c(cc(C(=O)NCc4cccnc4)c(=N)n3C(C)C)c(=O)n2c1	x	13.0	x	x	38.6	x
O=C(CCNC(=O)c1ccc([N+](=O)[O-])cc1)Nc1ccc(S(=O)(=O)N2CCOCC2)cc1	5.8	x	x	u	x	x
COc1ccc(S(=O)(=O)N(C)C)cc1NC(=O)[C@H](Cc1ccccc1)N1C(=O)c2ccccc2C1=O	65.1*	-0.9	-8.4	1.5	1.1	37.7
COc1cc2c(cc1NC(=O)c1cc(-c3ccccn3)nc3ccccc13)oc1ccccc12	57.2*	-12.6	-42.7	4.3	-12.2	-4.7
COc1ccccc1-n1c2nc3ccccc3nc2c2c(=O)n(-c3cc(C)cc(C)c3)cnc21	92.0*	-4.0	-57.2	0.3	0.1	33.0
CCC1=NN(C(=O)c2cccc(Br)c2)C(O)(c2ccc(Br)cc2)C1 (stereo unspecified)	51.9*	1.4	15.3	-0.8	-11.0	47.1
COc1ccc(N2CCN(c3nc4c(C)cccn4c(=O)c3C=C(C#N)C#N)CC2)cc1	27.4	x	x	2.8	x	x
Cc1ccc(S(=O)(=O)NCC(=O)NNC(=O)c2ccccc2Cl)cc1C	-2.7	x	x	x	x	x
Cc1cccc(COC[C@H](CC(C)C)N2CCN(C(=O)c3ccc(C(C)(C)C)cc3)CCC2=O)c1	54.3*	x	x	x	x	44.7*
Cc1cc(C)cc(NC(=O)C(OC(=O)c2ccc(NC(=O)CC#N)cc2)c2ccccc2)c1 (stereo unspecified)	23.4	x	x	-1.2	x	x
Cn1c(SCc2cccc(Cl)c2)nc(C(F)(F)F)cc1=O	63.4*	-3.1	-16.2	2.3	-2.3	61.6*
[N-]=[N+]=NC[C@H](c1ccccc1)N1CCN(Cc2ccccc2)CCC1=O	-6.9	x	x	-4.0	x	x
CNS(=O)(=O)c1ccc2c(c1)C(=O)c1cc(S(=O)(=O)NC)ccc1CC2	82.4*	x	x	x	x	91.4*
SMILES	FAS TE block	Runt-CBFb FRET	m-calpain inh	RanGTP-Impb inh	Runt-SMMHC FRET	FAS-TE conf
C=CCN1CN(S(=O)(=O)c2cccc(Cl)c2)c2nc3ccccc3nc21	18.8	x	x	1.8	x	x
COc1cccc(-c2cc(C(=O)Nc3ccc([N+](=O)[O-])cn3)c3ccccc3n2)c1	51.5*	1.0	-52.0	4.1	3.8	8.4
CCS(=O)(=O)c1ccc(-c2csc(-c3ccc(Cl)cc3)n2)c(Cl)c1Cl	70.6*	1.1	23.4	-0.8	0.1	52.2*
CCOC1=C2[C@H](c3cccs3)N(S(=O)(=O)c3ccc(C)cc3)C[C@H]2n2c(=O)n(-c3ccccc3)c(=O)n2C1	72.7*	x	x	x	x	30.0
COc1ccc(-c2cc(C(=O)Nc3sc4c(c3C#N)CCCC4)c3ccccc3n2)cc1OC	51.6*	-5.4	-72.9	1.6	-22.7	-0.8
COc1cc(OC)c(OC)cc1CNC(=O)c1ccc(COc2ccccc2)cc1	-0.7	x	x	1.8	x	x
Cc1ccc(OC(C)C(=O)N2CCN(c3ccccn3)CC2)cc1 (stereo unspecified)	-7.9	x	x	x	x	x
O=c1[nH]c(CN2CCN(c3ncccn3)CC2)nc2c(Br)cc(Br)cc12	11.3	-8.8	-38.5	3.2	-16.1	x
O=C1N=C(N2CCOCC2)S/C1=C\c1ccc(-c2ccccc2Cl)o1	-2.9	-7.2	-80.9	2.1	-85.1	x
Cc1ccnc(NC(=O)C2CC(=O)N(Cc3ccccc3)C2)c1 (stereo unspecified)	-5.4	x	x	-2.0	x	x
C[C@@]12C(=O)Nc3ccccc3C(=O)N1[C@H]1c3cc(Br)ccc3OC[C@@H]1[C@@H]2c1ccccc1	92.3*	x	x	x	x	47.1*
O=C(CC1C[C@H](C(=O)N2CCOCC2)[C@@]2(CCC3CCCC3)c3[nH]c4ccccc4c3CCN2C1=O)NCc1ccco1 (stereo partly specified)	84.2*	x	x	x	x	91.6*
CS(=O)(=O)c1ccc(-c2csc(-c3cccnc3)n2)cc1	58.3*	x	x	-1.3	x	50.2*
COc1ccc(-n2c(=O)cc(N3CCN(Cc4ccccc4)CC3)[nH]c2=O)cc1	-3.7	x	8.8	u	-1.2	x
O=c1[nH]c(-c2ccccc2)cnc1-c1ccccc1	-6.3	x	x	0.4	x	x
COc1ccc(-c2nn(-c3ccccc3)cc2/C=N/NC(=O)c2cccc(S(=O)(=O)Nc3ccccc3OC)c2)cc1	54.1*	-5.1	-128.1	-5.5	-0.4	21.6
C=CCOC(=O)COc1ccc2c(C)c(CC)c(=O)oc2c1	69.8*	-0.8	-325.8	1.3	-1.3	73.4*
CCOC(=O)[C@@H]1[C@H]2COc3ccc(Br)cc3[C@@H]2N2C(=O)N(c3cccc(Cl)c3)C(=O)[C@@]12C	73.3*	x	x	x	x	52.0*
Cc1ccccc1Cn1c(C)nc2ccc([N+](=O)[O-])cc2c1=O	60.8*	x	x	0.5	x	50.8*
Nc1cc(=O)[nH]c2ncnn12	-5.8	x	x	x	x	x
CC(=O)N1CC=C2C(C#N)=C(N)C(C#N)(C#N)[C@H](c3ccoc3)[C@H]2C1	-4.9	8.4	-14.2	-3.7	9.5	x
